Test results reported in ChEMBL document CHEMBL1139305, “Design, synthesis and pharmacological screening of novel antihypertensive agents using hybrid approach” (Bioorg Med Chem, 2009).
Values after ≈ are worked out from the molar mass of the structure shown. Active and inactive are the calls of the source. The rule behind the calls is not given here.

Key:
[1] = system: Rattus norvegicus; assay: Cardiovascular effect in anaesthetized Wistar rat assessed as mean arterial pressure at 40 mg/kg, ip after 15 mins; assay type: functional, Artery; settings: route intraperitoneal
Procedure, shortened: (§1)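 Adult normotensive Wistar rats (250–300 g) under thiopental (60 mg/kg ip). Right carotid artery cannulated with a heparinised catheter (20 IU/mL in saline, flushed every 30 min) connected to a pressure transducer. Measurement began one hour after surgery. Compound given ip at 40 mg/kg in 0.5% methyl cellulose, with mean arterial pressure read at 0, 15, 30, 45 and 60 min.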

[2] = system: Rattus norvegicus; assay: Cardiovascular effect in anaesthetized Wistar rat assessed as mean arterial pressure at 40 mg/kg, ip after 30 mins; assay type: functional, Artery; settings: route intraperitoneal; procedure, shortened: as §1
[3] = system: Rattus norvegicus; assay: Cardiovascular effect in anaesthetized Wistar rat assessed as mean arterial pressure at 40 mg/kg, ip after 45 mins; assay type: functional, Artery; settings: route intraperitoneal; procedure, shortened: as §1
[4] = system: Rattus norvegicus; assay: Cardiovascular effect in anaesthetized Wistar rat assessed as mean arterial pressure at 40 mg/kg, ip after 60 mins; assay type: functional, Artery; settings: route intraperitoneal; procedure, shortened: as §1
[5] = system: Rattus norvegicus; assay: Effect on heart rate in anesthetized Wistar rat assessed as number of beats per minutes at 40 mg/kg, ip after 15 mins by electrocardiography; assay type: functional; settings: route intraperitoneal
Procedure, shortened: (§2)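 Wistar rats (250–300 g) anaesthetised with thiopental 60 mg/kg ip, then given compound ip at 40 mg/kg in 0.5% aqueous methyl cellulose. ECG recorded by transducer, with heart rate (beats/min) and P–Q, QRS and Q–T intervals (ms) taken at 0, 15, 30, 45 and 60 min after dosing.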

[6] = system: Rattus norvegicus; assay: Effect on heart rate in anesthetized Wistar rat assessed as number of beats per minutes at 40 mg/kg, ip after 30 mins by electrocardiography; assay type: functional; settings: route intraperitoneal; procedure, shortened: as §2
[7] = system: Rattus norvegicus; assay: Effect on heart rate in anesthetized Wistar rat assessed as number of beats per minutes at 40 mg/kg, ip after 45 mins by electrocardiography; assay type: functional; settings: route intraperitoneal; procedure, shortened: as §2
[8] = system: Rattus norvegicus; assay: Effect on heart rate in anesthetized Wistar rat assessed as number of beats per minutes at 40 mg/kg, ip after 60 mins by electrocardiography; assay type: functional; settings: route intraperitoneal; procedure, shortened: as §2
[9] = system: Rattus norvegicus; assay: Effect on heart rate in anesthetized Wistar rat assessed as number of P-Q-intervals at 40 mg/kg, ip after 15 mins by electrocardiography; assay type: functional; settings: route intraperitoneal; procedure, shortened: as §2
[10] = system: Rattus norvegicus; assay: Effect on heart rate in anesthetized Wistar rat assessed as number of P-Q-intervals at 40 mg/kg, ip after 30 mins by electrocardiography; assay type: functional; settings: route intraperitoneal; procedure, shortened: as §2
[11] = system: Rattus norvegicus; assay: Effect on heart rate in anesthetized Wistar rat assessed as number of P-Q-intervals at 40 mg/kg, ip after 45 mins by electrocardiography; assay type: functional; settings: route intraperitoneal; procedure, shortened: as §2
[12] = system: Rattus norvegicus; assay: Effect on heart rate in anesthetized Wistar rat assessed as number of P-Q-intervals at 40 mg/kg, ip after 60 mins by electrocardiography; assay type: functional; settings: route intraperitoneal; procedure, shortened: as §2
[13] = system: Rattus norvegicus; assay: Effect on heart rate in anesthetized Wistar rat assessed as number of QRS complex at 40 mg/kg, ip after 15 mins by electrocardiography; assay type: functional; settings: route intraperitoneal; procedure, shortened: as §2
[14] = system: Rattus norvegicus; assay: Effect on heart rate in anesthetized Wistar rat assessed as number of QRS complex at 40 mg/kg, ip after 30 mins by electrocardiography; assay type: functional; settings: route intraperitoneal; procedure, shortened: as §2
[15] = system: Rattus norvegicus; assay: Effect on heart rate in anesthetized Wistar rat assessed as number of QRS complex at 40 mg/kg, ip after 45 mins by electrocardiography; assay type: functional; settings: route intraperitoneal; procedure, shortened: as §2
[16] = system: Rattus norvegicus; assay: Effect on heart rate in anesthetized Wistar rat assessed as number of QRS complex at 40 mg/kg, ip after 60 mins by electrocardiography; assay type: functional; settings: route intraperitoneal; procedure, shortened: as §2
[17] = system: Rattus norvegicus; assay: Effect on heart rate in anesthetized Wistar rat assessed as number of Q-T-intervals at 40 mg/kg, ip after 15 mins by electrocardiography; assay type: functional; settings: route intraperitoneal; procedure, shortened: as §2
[18] = system: Rattus norvegicus; assay: Effect on heart rate in anesthetized Wistar rat assessed as number of Q-T-intervals at 40 mg/kg, ip after 30 mins by electrocardiography; assay type: functional; settings: route intraperitoneal; procedure, shortened: as §2
[19] = system: Rattus norvegicus; assay: Effect on heart rate in anesthetized Wistar rat assessed as number of Q-T-intervals at 40 mg/kg, ip after 45 mins by electrocardiography; assay type: functional; settings: route intraperitoneal; procedure, shortened: as §2
[20] = system: Rattus norvegicus; assay: Effect on heart rate in anesthetized Wistar rat assessed as number of Q-T-intervals at 40 mg/kg, ip after 60 mins by electrocardiography; assay type: functional; settings: route intraperitoneal; procedure, shortened: as §2
[21] = system: Rattus norvegicus; assay: Antiarrhythmic activity in anaesthetized Wistar rat assessed as decrease in BaCl2-induced cardiac rhythm disturbance at 40 mg/kg, ip 60 mins before arrhythmogen challenge; assay type: functional, organism-based; parameters: dose 40 mg/kg; settings: Heart
Procedure, shortened: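 Rats (thiopental 60 mg/kg ip anaesthesia) given test compound ip at 40 mg/kg, suspended in 0.5% aqueous methyl cellulose, 60 min before iv barium chloride (32 mg/kg) to evoke arrhythmia. Scored by reduction of rhythm disturbances (premature ventricular beats, ventricular tachycardia, fibrillation) and mortality.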

[22] = system: Rattus norvegicus; assay: Vasorelaxation activity […] assessed as inhibition of norepinephrine-induced contraction of aorta ring at 0.1 mg/ml; assay type: functional
Procedure, shortened: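 Isolated Wistar rat aorta rings in physiological salt solution at 37 °C, gassed 95% O2/5% CO2, isometric tension, 60 min equilibration. After contraction plateau, test compound (0.1 mg/mL) added cumulatively; EC50 (g/mL) derived from cumulative concentration–response curves against norepinephrine.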

[23] = species on record: Rattus norvegicus; assay: NO release in Wistar rat by Griess reagent assay in presence of L-cysteine relative to control

| Structure (SMILES) | Activity [1] | Activity [2] | Activity [3] | Activity [4] | Activity [5] | Activity [6] | Activity [7] | Activity [8] | Activity [9] | Activity [10] | Activity [11] | Activity [12] | Activity [13] | Activity [14] | Activity [15] | Activity [16] | Activity [17] | Activity [18] | Activity [19] | Activity [20] | further results |
| --- | --- | --- | --- | --- | --- | --- | --- | --- | --- | --- | --- | --- | --- | --- | --- | --- | --- | --- | --- | --- | --- |
| CC(C)NCC(O)COc1ccc(CC(N)=O)cc1 (centres undefined) [ATENOLOL] | 79.01 mmHg | 63.44 mmHg | 65.24 mmHg | 69.93 mmHg |  |  |  |  |  |  |  |  |  |  |  |  |  |  |  |  |  |
| O=C(CO[N+](=O)[O-])NNC(=O)c1ccc(NCC(O)CN2C(=O)/C(=C/c3cccc([N+](=O)[O-])c3)S/C2=N/c2ccccc2)cc1 (centres undefined) | 87.32 mmHg | 85.08 mmHg | 85.87 mmHg | 90.29 mmHg | 318.61 | 295.46 | 302.16 | 315.86 | 57 | 57.8 | 56.2 | 55.6 | 21.4 | 22.4 | 21.8 | 20.4 | 71.4 | 72.4 | 71.8 | 70.4 | Activity [21]: inactive; EC50 [22]: 141 µg/mL (≈ 222 µM); % NO release [23]: 0.21% |
| O=C(CO[N+](=O)[O-])NNC(=O)c1ccc(NCC(O)CN2C(=O)/C(=C/C=C/c3ccccc3)S/C2=N/c2ccccc2)cc1 (centres undefined) | 84.86 mmHg | 77.54 mmHg | 80.16 mmHg | 90.58 mmHg | 307.46 | 295.42 | 302.23 | 308.77 | 52.4 | 53.6 | 53.6 | 52.4 | 21 | 22.4 | 21.4 | 20.4 | 74.6 | 75.8 | 74.8 | 73.4 | EC50 [22]: 34.7 µg/mL (≈ 56.2 µM); % NO release [23]: 0.24% |
| O=C(CO[N+](=O)[O-])NNC(=O)c1ccc(NCC(O)CN2C(=O)/C(=C/c3ccc(O)cc3)S/C2=N/c2ccccc2)cc1 (centres undefined) | 79.52 mmHg | 68.96 mmHg | 63.34 mmHg | 77.31 mmHg | 290.03 | 272.68 | 258.51 | 278.31 | 55.2 | 56 | 56.2 | 54.8 | 20.4 | 21.4 | 22.4 | 20.6 | 74.8 | 76 | 77.2 | 74.4 | Activity [21]: Active; EC50 [22]: 32.4 µg/mL (≈ 53.3 µM); % NO release [23]: 0.3% |
| Cc1ccc(/C=C2\S/C(=N/c3ccccc3)N(CC(O)CNc3ccc(C(=O)NNC(=O)CO[N+](=O)[O-])cc3)C2=O)cc1 (centres undefined) | 91.1 mmHg | 79.16 mmHg | 72.21 mmHg | 88.93 mmHg | 303.44 | 291.92 | 279.98 | 297.59 | 49.6 | 51.2 | 52 | 50.2 | 23.2 | 23.6 | 24 | 22.8 | 72.8 | 73.4 | 74.8 | 72.2 | EC50 [22]: 28.2 µg/mL (≈ 46.6 µM); % NO release [23]: 0.27% |
| O=C(CO[N+](=O)[O-])NNC(=O)c1ccc(NCC(O)CN2C(=O)/C(=C/c3ccc(F)cc3)S/C2=N/c2ccccc2)cc1 (centres undefined) | 84.89 mmHg | 78.92 mmHg | 80.53 mmHg | 85.23 mmHg | 300.28 | 289.83 | 294.11 | 300.39 | 51.7 | 52.2 | 52.4 | 52.2 | 22.8 | 23.6 | 23.2 | 22 | 67.8 | 68.6 | 68.2 | 66.4 | EC50 [22]: 49 µg/mL (≈ 80.5 µM); % NO release [23]: 0.23% |
| O=C(CO[N+](=O)[O-])NNC(=O)c1ccc(NCC(O)CN2C(=O)/C(=C/c3ccccc3)S/C2=N/c2ccccc2)cc1 (centres undefined) | 78.67 mmHg | 62.21 mmHg | 67.54 mmHg | 71.29 mmHg | 292.18 | 269.11 | 276.83 | 291.8 | 52.2 | 53.6 | 54.2 | 55.4 | 19.4 | 21.2 | 20.6 | 21.6 | 81.8 | 63.2 | 84.6 | 86.2 | Activity [21]: Active; EC50 [22]: 34.7 µg/mL (≈ 58.7 µM); % NO release [23]: 0.33% |
| COc1cc(/C=C2\S/C(=N/c3ccccc3)N(CC(O)CNc3ccc(C(=O)NNC(=O)CO[N+](=O)[O-])cc3)C2=O)cc(OC)c1OC (centres undefined) | 82.81 mmHg | 73.93 mmHg | 62.69 mmHg | 81.25 mmHg | 301.97 | 293.35 | 277.12 | 291.2 | 55 | 56.2 | 57.6 | 54.8 | 21.2 | 22 | 23.2 | 22.8 | 79.6 | 80.8 | 82.2 | 83.8 | EC50 [22]: 60.3 µg/mL (≈ 88.5 µM); % NO release [23]: 0.32% |
| O=C(CO[N+](=O)[O-])NNC(=O)c1ccc(NCC(O)CN2C(=O)/C(=C/c3ccccc3O)S/C2=N/c2ccccc2)cc1 (centres undefined) | 82.91 mmHg | 72.44 mmHg | 64.32 mmHg | 76.24 mmHg | 298.24 | 291.85 | 279.28 | 294.57 | 51.4 | 54.2 | 54.6 | 52.8 | 21.2 | 22.4 | 23.4 | 20.8 | 73.2 | 74.4 | 75.4 | 72.8 | Activity [21]: Active; EC50 [22]: 45.7 µg/mL (≈ 75.4 µM); % NO release [23]: 0.29% |
